V-ATPase pHluor – alters yeast V-ATPase proton transport. S. cerevisiae, pHLuorin cytosolic pH fluorescence. response, % at 10 µM. 0.37% of 350,000 active. AID 504577; in the data active = response mostly above about 7.3%, no sharp cut-off; inactive = mostly below about 5.4%; note: actives read high
NRP1-CendR mod – NRP-1/CendR interaction modulation. FAM-RPARPAR peptide binding to NRP-1, fluorescence polarization. inhibition, % at 25 µM. O14786. 0.85% of 360,000 active;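 active = inhibition or corrected inhibition above about 18%, plus a signal ratio from 0.5 to 1.5, limit read from the data, passing the limit was not always enough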
Target sequence (O14786 whole entry, looked up): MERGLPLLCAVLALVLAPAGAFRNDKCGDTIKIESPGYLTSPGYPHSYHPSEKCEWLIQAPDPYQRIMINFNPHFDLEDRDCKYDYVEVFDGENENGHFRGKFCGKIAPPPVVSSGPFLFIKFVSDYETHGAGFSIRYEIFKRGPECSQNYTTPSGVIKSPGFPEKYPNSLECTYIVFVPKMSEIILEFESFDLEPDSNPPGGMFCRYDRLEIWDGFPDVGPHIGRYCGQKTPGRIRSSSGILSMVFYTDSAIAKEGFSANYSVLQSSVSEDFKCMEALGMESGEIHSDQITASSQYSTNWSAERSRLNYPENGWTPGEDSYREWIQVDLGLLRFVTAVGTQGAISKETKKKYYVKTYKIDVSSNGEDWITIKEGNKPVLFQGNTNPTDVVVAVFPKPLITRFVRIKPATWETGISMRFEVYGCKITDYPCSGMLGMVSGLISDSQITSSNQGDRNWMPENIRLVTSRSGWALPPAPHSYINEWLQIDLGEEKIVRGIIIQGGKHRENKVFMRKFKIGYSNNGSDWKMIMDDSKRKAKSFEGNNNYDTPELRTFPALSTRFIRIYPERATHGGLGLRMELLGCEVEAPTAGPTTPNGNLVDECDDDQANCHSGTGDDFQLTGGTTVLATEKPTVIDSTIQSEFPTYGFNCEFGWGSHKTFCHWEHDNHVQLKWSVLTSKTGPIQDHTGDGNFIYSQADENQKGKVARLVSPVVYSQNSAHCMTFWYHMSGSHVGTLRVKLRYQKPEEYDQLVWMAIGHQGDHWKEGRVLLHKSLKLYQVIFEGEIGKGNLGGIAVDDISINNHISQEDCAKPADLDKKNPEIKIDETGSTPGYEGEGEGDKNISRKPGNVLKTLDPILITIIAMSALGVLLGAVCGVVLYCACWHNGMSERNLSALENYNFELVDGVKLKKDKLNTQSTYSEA
Yeast superoxide – caloric restriction mimetics inhibiting age-related superoxide in yeast; superoxide response (% of plate mean), % at 10 µM; 0.18% of 330,000 active; S. cerevisiae aged cells, superoxide DHE fluorescence; active compounds read low; AID 2690;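 active = superoxide response under a set limit, about three screen SD below normal, cut at about 65% in these data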;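 note: yeast aged for seven days with compound at 30 °C before DHE staining; 100% = average MFI of all compound-treated wells on the plate with controls excluded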
T cruzi repl – T. cruzi replication inhibition; T. cruzi beta-gal in NIH3T3, luminescence, 90 h; inhibition, % (no concentration beside the values); 1.4% of 300,000 active; AID 1885;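 active = mean inhibition across valid replicates above about 55%, limit read from the data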;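 note: signal also drops with host cell toxicity which is not excluded here; 0% = plate median of DMSO wells and 100% = zero luminescence signal; higher percent means less beta-gal luminescence so fewer parasites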
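System: mouse NIH/3T3 fibroblasts infected with β-gal-expressing T. cruzi Tulahuen C4 / Input: NIH/3T3 cells, 5,000 per well / Buffer or medium: Low-serum DMEM with 2% FBS / Probe or stimulus: 5000 reporter trypomastigotes per well / Schedule: ≥90 h infection period, 3 h prior cell attachment / Measured by: GalScreen luminescence, 60 min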
AI-2 QS mod – Vibrio harveyi AI-2 quorum sensing modulation; 0.4% of 300,000 active; Vibrio harveyi JMH597 AI-2 luminescence/OD600 ratio, 9 h; active compounds read low; strain lacks LuxN and CqsS sensors; 0 = neutral-control median; activity change, % at 7.5 µM; in the data active = activity change below about -75%, passing the limit was not always enough;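 note: luminescence divided by OD600 gain over 9 h not by final OD600 alone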
HIF act – HIF pathway transcriptional activation | activation, % at 7.5 µM (by protocol) | U2OS HRE-luciferase reporter, luminescence; normalized: DMSO 0%, desferrioxamine 100% | 0.32% of 300,000 active;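 active = mean activation of at least 10% of the iron chelator positive control signal, with at least half of replicates also reaching 10%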
VATPase regulator – yeast V-ATPase proton transport regulation | S. cerevisiae pHLuorin cytosolic pH | response, % at 10 µM | shares compounds with V-ATPase pHluor | 2% of 980 active; in the data active = response above about 24%;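 note: plate controls were vehicle wells for no effect and positive control wells for full effect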
The depositor's hits bear a star; · = no result given. A selection: hits, their analogues and other compounds. The true share with any hit is near 3%.

SMILES	V-ATPase pHluor	NRP1-CendR mod	Yeast superoxide	T cruzi repl	AI-2 QS mod	HIF act	VATPase regulator
CCOC(=O)COc1ccc2c(c1)c(C(C)=O)c(C)n2-c1ccccc1	-7	5	94	-8	15	-2	·
O=C(C1CCCCC1)N1CCC(CO)(Cc2ccccc2Cl)CC1	8.6*	7	90	12	-4	1	2
CCOc1ncnc2c1oc1nc(CC(C)C)c3c(c12)CC(C)(C)OC3	1	0	83	18	14	0	·
Cc1ccc(C)c(NC(=O)CCC(=O)N/N=C/c2cc([N+](=O)[O-])ccc2O)c1	-3	-1	97	-23	404	0	·
CCOC(=O)c1c(NC(=O)CN2C(=O)NC(C)(c3ccc(OC(F)F)cc3)C2=O)sc(C)c1C (centres undefined)	4	-14	108	32	30	0	·
CCCC(=O)C1=C(O)C(C(=O)OC)C(C)(C)CC1=Nc1ccc(C)cc1 (centres undefined)	8.3*	-2	103	-10	14	0	1
Cc1cccc2sc(N(CCCN(C)C)C(=O)c3ccc(Cl)s3)nc12	11*	-50	96	43	2	-1	0
C[C@@H](C(=O)N1CCN(Cc2ccc3c(c2)OCO3)CC1)n1nnc2ccccc2c1=O	24*	6	109	-16	9	0	2
O=C(NCCc1ccccc1)C(=O)N/N=C/c1ccccc1C(F)(F)F	9.6*	-8	103	-7	18	0	-2
CCOCC(=O)N1CCN(Cc2ccc3c(c2)OCO3)CC1	9.3*	-3	100	8	14	-1	0
O=C(COc1ccccc1CNCc1ccccc1)Nc1ccccc1	0	-2	116	-1	30	0	·
O=C(COC(=O)CNC(=O)c1cccc(OC(F)F)c1)NCc1ccc2c(c1)OCO2	1	-6	108	·	·	·	·
COc1cccc(C2NC(=S)NC3=C2CCc2ccccc23)c1 (centres undefined)	0	7	87	4	12	0	·
Cc1ccc(S(=O)(=O)/N=C(/NC(=S)Nc2ccccc2)c2ccccc2)cc1	-2	2	102	-3	37	8	·
O=C(CCl)Nc1cccc(Oc2cnccn2)c1	1	11	100	1	-16	0	·
COCCOC(=O)c1c(NC(=O)CNCc2ccco2)sc(C(N)=O)c1C	10*	-14	108	16	15	0	-2
NC(=O)c1cccc(-c2ccnc3c2CC(C(=O)Nc2cccc(C(F)(F)F)c2)O3)c1 (centres undefined)	·	-5	·	·	·	·	·
COc1ccc2cc([C@H](C)C(=O)O)ccc2c1	-4	-4	103	-8	6	0	·
C=C(C)CSc1nnc2n(C)c(=O)c3c4c(sc3n12)CCC4	1	2	121	21	-1	0	·
CC(=O)Nc1ccc(NC(=O)c2ccc(C)c(S(=O)(=O)Nc3cccc(C)c3)c2)cc1	10*	9	90	4	17	0	0
CN(CC(=O)Nc1cc(S(=O)(=O)N2CCOCC2)ccc1Cl)C1CCS(=O)(=O)C1 (centres undefined)	7.6*	6	116	10	23	0	4
COc1ccc2c(c1)C(CC(=O)NN)CCC2 (centres undefined)	13*	7	·	·	·	·	0
COc1ccc(CCNS(=O)(=O)c2cc3c4c(c2)CCN4C(=O)CC3)cc1OC	0	-7	·	-2	40	-1	·
Cc1ccc(CNC2=NCCCCC2)n1C	11*	-6	98	-3	-3	0	0
O=C(O)CN(c1cccc(C(F)(F)F)c1)S(=O)(=O)c1ccccc1	8.6*	12	97	-17	-7	-1	-3
SMILES	V-ATPase pHluor	NRP1-CendR mod	Yeast superoxide	T cruzi repl	AI-2 QS mod	HIF act	VATPase regulator
CCCCN(C)CCCNC(=O)CN1C(=O)CSc2ccc(S(=O)(=O)N3CCOCC3)cc21	9.5*	7	99	-11	6	0	1
O=C(Nc1ccc(-c2cccc(F)c2)cc1)C1CCCN(Cc2ccccn2)C1 (centres undefined)	2	16	103	9	14	0	·
CCCCN(C(=O)c1cccs1)C1CCS(=O)(=O)C1 (centres undefined)	0	6	98	0	12	1	·
CCOc1cc(/C=C/C(=O)c2ccc3c(c2)OCCO3)ccc1OCC(=O)N(C)C	15*	4	92	-21	14	2	0
Cc1ccc(/C=C/C(=O)c2ccc(N3CCOCC3)cc2)s1	10*	-63	116	-3	6	1	-1
CCCN(C(=O)COC(=O)CCC(=O)c1ccccc1)c1c(N)n(Cc2ccccc2)c(=O)[nH]c1=O	9.1*	-3	·	·	·	·	-1
Cc1cccc(NC(=O)c2cnn(-c3ccc(F)cc3)c2C2CCNCC2)c1C	2	-2	96	-7	15	0	·
OC(CN1CCN(Cc2ccccc2)CC1)c1ccccc1 (centres undefined)	2	-9	87	38	19	1	·
CCOC(=O)C(C)CC(C)C(=O)N1CCOCCN(C(=O)C(C)CC(C)C(=O)OCC)CCOCC1 (centres undefined)	0	7	95	5	10	-1	·
Cc1cc(C)n(C(C)CC(=O)N2CCc3ccccc32)n1 (centres undefined)	-3	0	116	-13	-5	0	·
CCOc1ccccc1-n1c(SCC(=O)N(C(C)C)C(C)C)nnc1-c1cccnc1	18*	-2	101	-2	17	-1	-5
CC1(C)N=C(c2ccccc2)C(=O)N1	3	0	100	-8	12	-1	·
O=C(CN1CCC(Cc2ccccc2)CC1)NC(=O)NCc1ccccc1	-3	-6	103	-2	-19	0	·
CCc1cccc2sc(N(CCCN3CCOCC3)C(=O)CS(=O)(=O)c3ccccc3)nc12	0	1	100	-2	42	0	·
CN(C(=O)CSc1nc(N)c2c3c(sc2n1)CSC(C)(C)C3)c1ccccc1	9.8*	-8	100	6	8	0	0
Cc1cc(C)c(OCC(=O)Nc2nc3ccccc3[nH]2)c(C)c1	9.7*	-3	104	19	17	2	-4
CCC1S/C(=N/N=C/c2ccco2)N(Cc2ccccc2)C1=O (centres undefined)	60*	-11	81	8	21	0	2
O=C1C(C=NC2CC2)=C(O)c2ccccc21	9.8*	-16	87	2	5	2	0
O=C(O)c1ccccc1C(=O)NCc1ccccc1	3	3	113	-5	-2	0	·
COc1ccc(C)cc1NC(=O)CN1C(=O)CSc2ccc(S(=O)(=O)N3CCCC3)cc21	0	7	86	0	18	0	·
CC(C(=O)Nc1ccc2c(c1)OCO2)c1ccc([N+](=O)[O-])cc1 (centres undefined)	15*	24	82	5	21	0	1
COc1cc2oc3ccccc3c2cc1N(CC(=O)N1CCCCC1)S(=O)(=O)c1ccc(C)cc1	7	-9	86	18	31	0	·
Cc1ccc(S(=O)(=O)N2CCC(C(=O)OC3CCOC3=O)CC2)cc1C (centres undefined)	-3	-8	98	-8	33	0	·
